Measurements published in ChEMBL document CHEMBL1165943, “Design and synthesis of new anticancer pyrimidines with multiple-kinase inhibitory effect” (Bioorg Med Chem, 2010).

Experiments:
Format in all cases: functional
SF-268 = experiment: Cytotoxicity against human SF268 cells assessed as cell growth at 10 uM
Procedure, shortened: (§1)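 Single-dose screen at 10 μM across the 60-cell-line panel. Cells grown in RPMI 1640 with 5% FBS and 2 mM L-glutamine, seeded at 5,000–40,000 cells/well according to doubling time, and treated 24 h later. Exposure lasted 48 h at 37 °C, 5% CO₂. Adherent cells were fixed with cold TCA, suspension cells were fixed settled, and both were stained with SRB and read at 515 nm. Growth % was recorded, with inhibition % = 100 − growth %.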

OVCAR-3 = experiment: Cytotoxicity against human OVCAR-3 cells assessed as cell growth at 10 uM; procedure, shortened: as §1
HCT-116 = experiment: Cytotoxicity against human HCT116 cells assessed as cell growth at 10 uM
Procedure, shortened: (§2)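 Single-concentration screen at 10 μM across the 60-cell-line panel (nine tissue types); growth percentage recorded per cell line, with inhibition taken as 100 minus growth percentage.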

[1] = Growth inhibition of human NCI60 cells at 10 uM after 48 hrs by sulforhodamine B assay relative to control
Procedure, shortened: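 Single 10 µM dose across the 60-line panel for 48 h, with the same culture, TCA fixation and SRB 515 nm read-out. Inhibition % = 100 − growth %, given as the mean over the 60 cell lines.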

Malme-3M = experiment: Cytotoxicity against human MALME-3M cells assessed as cell growth at 10 uM; procedure, shortened: as §1
NCI-H226 = experiment: Cytotoxicity against human NCI-H226 cells assessed as cell growth at 10 uM; procedure, shortened: as §1
SF-539 = experiment: Cytotoxicity against human SF539 cells assessed as cell growth at 10 uM; procedure, shortened: as §1
UACC-257 = experiment: Cytotoxicity against human UACC257 cells assessed as cell growth at 10 uM; procedure, shortened: as §1
HCC 2998 = experiment: Cytotoxicity against human HCC2998 cells assessed as cell growth at 10 uM; procedure, shortened: as §2
SK-MEL-5 = experiment: Cytotoxicity against human SK-MEL-5 cells assessed as cell growth at 10 uM; procedure, shortened: as §1
SF-295 = experiment: Cytotoxicity against human SF295 cells assessed as cell growth at 10 uM; procedure, shortened: as §1
MOLT-4 = experiment: Cytotoxicity against human MOLT4 cells assessed as cell growth at 10 uM; procedure, shortened: as §1
OVCAR-8 = experiment: Cytotoxicity against human OVCAR8 cells assessed as cell growth at 10 uM; procedure, shortened: as §1
EKVX = experiment: Cytotoxicity against human EKVX cells assessed as cell growth at 10 uM; procedure, shortened: as §2
BT-549 = experiment: Cytotoxicity against human BT549 cells assessed as cell growth at 10 uM; procedure, shortened: as §2
DU-145 = experiment: Cytotoxicity against human DU145 cells assessed as cell growth at 10 uM; procedure, shortened: as §2
LOX IMVI = experiment: Cytotoxicity against human LOXIMVI cells assessed as cell growth at 10 uM; procedure, shortened: as §1
NCI-H322M = experiment: Cytotoxicity against human NCI-H322M cells assessed as cell growth at 10 uM; procedure, shortened: as §1
NCI-H522 = experiment: Cytotoxicity against human NCI-H522 cells assessed as cell growth at 10 uM; procedure, shortened: as §1
786-0 = experiment: Cytotoxicity against human 786-0 cells assessed as cell growth at 10 uM; procedure, shortened: as §2
KM12 = experiment: Cytotoxicity against human KM12 cells assessed as cell growth at 10 uM; procedure, shortened: as §1
K562 = experiment: Cytotoxicity against human K562 cells assessed as cell growth at 10 uM; procedure, shortened: as §1
PC-3 = experiment: Cytotoxicity against human PC3 cells assessed as cell growth at 10 uM; procedure, shortened: as §1
HCT-15 = experiment: Cytotoxicity against human HCT15 cells assessed as cell growth at 10 uM; procedure, shortened: as §2
HL-60(TB) = experiment: Cytotoxicity against human HL-60(TB) cells assessed as cell growth at 10 uM
Procedure, shortened: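 Single-concentration 10 µM screen of HL-60(TB) within the 60-line panel, grown in RPMI 1640 with 5% FBS. The drug from DMSO stock is incubated 48 h at 37 °C, settled cells are TCA-fixed and SRB-stained, and absorbance is read at 515 nm. Percent growth is reported, and inhibition % is taken as 100 minus growth %.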

TK-10 = experiment: Cytotoxicity against human TK10 cells assessed as cell growth at 10 uM; procedure, shortened: as §1
U-251 = experiment: Cytotoxicity against human U251 cells assessed as cell growth at 10 uM; procedure, shortened: as §1
SK-OV-3 = experiment: Cytotoxicity against human SKOV3 cells assessed as cell growth at 10 uM; procedure, shortened: as §1
MDA-MB-468 = experiment: Cytotoxicity against human MDA-MB-468 cells assessed as cell growth at 10 uM; procedure, shortened: as §1
OVCAR-5 = experiment: Cytotoxicity against human OVCAR5 cells assessed as cell growth at 10 uM; procedure, shortened: as §1
NCI-H23 = experiment: Cytotoxicity against human NCI-H23 cells assessed as cell growth at 10 uM; procedure, shortened: as §1
OVCAR-4 = experiment: Cytotoxicity against human OVCAR4 cells assessed as cell growth at 10 uM; procedure, shortened: as §1
A498 = experiment: Cytotoxicity against human A498 cells assessed as cell growth at 10 uM; procedure, shortened: as §2
UO-31 = experiment: Cytotoxicity against human UO31 cells assessed as cell growth at 10 uM; procedure, shortened: as §1
ACHN = experiment: Cytotoxicity against human ACHN cells assessed as cell growth at 10 uM; procedure, shortened: as §2
NCI-H460 = experiment: Cytotoxicity against human NCI-H460 cells assessed as cell growth at 10 uM; procedure, shortened: as §1
CAKI-1 = experiment: Cytotoxicity against human Caki1 cells assessed as cell growth at 10 uM; procedure, shortened: as §2

Compound: CC(=O)c1ccccc1-c1ccc(-c2ccnc(NC(=O)Nc3cc(C(F)(F)F)cc(C(F)(F)F)c3)n2)cn1
- growth at 10 µM (SF-268; Homo sapiens, SF-268, read-out: Activity): 94.4%
- Activity (OVCAR-3): 126.52%
- growth at 10 µM (HCT-116; Homo sapiens, HCT-116, read-out: Activity): 69.9%
- inhibition of growth at 10 µM ([1]; Homo sapiens, NCI60, 48 h, read-out: GI): 11.3%
- Activity (Malme-3M): 105.41%
- growth at 10 µM (NCI-H226; Homo sapiens, NCI-H226, read-out: Activity): 98.6%
- growth at 10 µM (SF-539; Homo sapiens, SF-539, read-out: Activity): 87%
- Activity (UACC-257): 92.59%
- growth at 10 µM (HCC 2998; Homo sapiens, HCC 2998, read-out: Activity): 105%
- Activity (SK-MEL-5): 97.2%
- Activity (SF-295): 110.95%
- growth at 10 µM (MOLT-4; Homo sapiens, MOLT-4, read-out: Activity): 88.3%
- Activity (OVCAR-8): 83.37%
- growth at 10 µM (EKVX; Homo sapiens, EKVX, read-out: Activity): 91%
- Activity (BT-549): 90.06%
- Activity (DU-145): 91.19%
- Activity (LOX IMVI): 65.57%
- growth at 10 µM (NCI-H322M; Homo sapiens, NCI-H322M, read-out: Activity): 85%
- growth at 10 µM (NCI-H522; Homo sapiens, NCI-H522, read-out: Activity): 90.1%
- Activity (786-0): 93.55%
- growth at 10 µM (KM12; Homo sapiens, KM12, read-out: Activity): 93.8%
- growth at 10 µM (K562; Homo sapiens, K562, read-out: Activity): 90.8%
- Activity (PC-3): 74.12%
- growth at 10 µM (HCT-15; Homo sapiens, HCT-15, read-out: Activity): 93.2%
- growth at 10 µM (HL-60(TB); Homo sapiens, HL-60, read-out: Activity): 101%
- Activity (TK-10): 102.3%
- growth at 10 µM (U-251; Homo sapiens, U-251, read-out: Activity): 85.1%
- Activity (SK-OV-3): 91.88%
- Activity (MDA-MB-468): 81.95%
- Activity (OVCAR-5): 113.85%
- growth at 10 µM (NCI-H23; Homo sapiens, NCI-H23, read-out: Activity): 99.8%
- Activity (OVCAR-4): -18.53%
- Activity (A498): 106.93%
- Activity (UO-31): 76.28%
- Activity (ACHN): 88.77%
- growth at 10 µM (NCI-H460; Homo sapiens, NCI-H460, read-out: Activity): 95.9%
- Activity (CAKI-1): 81.28%

Compound: CC(=O)c1ccccc1-c1ccc(-c2ccnc(NC(=O)Nc3cc(C(F)(F)F)cc(C(F)(F)F)c3)n2)cn1.Cl
- Activity (SF-268): 83.42%
- growth at 10 µM (OVCAR-3; Homo sapiens, OVCAR-3, read-out: Activity): 108%
- Activity (HCT-116): 81.77%
- growth inhibition (GI) [1]: 9.74%
- Activity (Malme-3M): 85.32%
- Activity (NCI-H226): 103.94%
- Activity (SF-539): 91.97%
- growth at 10 µM (UACC-257; Homo sapiens, UACC-257, read-out: Activity): 102%
- Activity (HCC 2998): 88.79%
- growth at 10 µM (SK-MEL-5; Homo sapiens, SK-MEL-5, read-out: Activity): 103%
- Activity (SF-295): 80.92%
- Activity (MOLT-4): 93.09%
- growth at 10 µM (OVCAR-8; Homo sapiens, OVCAR-8, read-out: Activity): 90.8%
- Activity (EKVX): 87.92%
- Activity (BT-549): 63.01%
- growth at 10 µM (DU-145; Homo sapiens, DU-145, read-out: Activity): 109%
- Activity (LOX IMVI): 94.42%
- Activity (NCI-H322M): 92.06%
- Activity (NCI-H522): 77.27%
- growth at 10 µM (786-0; Homo sapiens, 786-0, read-out: Activity): 79.5%
- Activity (KM12): 92.08%
- Activity (K562): 80.11%
- growth at 10 µM (PC-3; Homo sapiens, PC-3, read-out: Activity): 89.9%
- Activity (HCT-15): 95.89%
- Activity (HL-60(TB)): 98.79%
- growth at 10 µM (TK-10; Homo sapiens, TK-10, read-out: Activity): 90.3%
- Activity (U-251): 86.33%
- growth at 10 µM (SK-OV-3; Homo sapiens, SK-OV-3, read-out: Activity): 76.5%
- growth at 10 µM (MDA-MB-468; Homo sapiens, MDA-MB-468, read-out: Activity): 74.7%
- Activity (OVCAR-5): 81.55%
- Activity (NCI-H23): 84.35%
- Activity (OVCAR-4): 98.42%
- growth at 10 µM (A498; Homo sapiens, A498, read-out: Activity): 113%
- growth at 10 µM (UO-31; Homo sapiens, UO-31, read-out: Activity): 75%
- growth at 10 µM (ACHN; Homo sapiens, ACHN, read-out: Activity): 91%
- Activity (NCI-H460): 93.37%
- growth at 10 µM (CAKI-1; Homo sapiens, CAKI-1, read-out: Activity): 78.4%
